In ChEMBL document CHEMBL2311276, “Synthesis of amidine and bis amidine derivatives and their evaluation for anti-inflammatory and anticancer activity” (Eur J Med Chem, 2013):

Columns and labels:
NCI-H522 [1] = assay: Cytotoxicity against human NCI-H522 cells assessed as growth inhibition at 1 x 10 '-5 M after 24 hrs by MTT assay; type: functional; details: NCI-H522, 24 h, read-out: GI
Method in brief: (§1)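 MTT screen at a single concentration of 1 × 10⁻⁵ M, 24 h exposure. Seeding was 5 × 10³ cells/well in RPMI-1640 with 2 mM glutamine. Vehicle was 0.1% final DMSO. MTT was added for 4 h at 37 °C, formazan dissolved in DMSO/glycine buffer (pH 10.5), and A570 read. Percent growth inhibition was calculated against vehicle-treated cells; triplicate, mean of three independent experiments.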

PA-1 [2] = assay: Cytotoxicity against human PA1 cells assessed as growth inhibition at 1 x 10 '-5 M after 24 hrs by MTT assay; type: functional; details: PA-1, 24 h, read-out: GI; method in brief: as §1
HepG2 [3] = assay: Cytotoxicity against human HepG2 cells assessed as growth inhibition at 1 x 10 '-5 M after 24 hrs by MTT assay; type: functional; details: HepG2, 24 h, read-out: GI; method in brief: as §1
T47D [4] = assay: Cytotoxicity against human T47D cells assessed as growth inhibition at 1 x 10 '-5 M after 24 hrs by MTT assay; type: functional; details: read-out: GI; method in brief: as §1
Rattus norvegicus = assay: Antiinflammatory activity in Charles Foster albino rat assessed as inhibition of carrageenan-induced paw edema at 50 mg/kg, po administered 30 mins before carrageenan challenge measured after 1 to 3 hrs by plethysmometer analysis; type: functional
Method in brief: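 Rats of both sexes (120–160 g; pregnant females excluded), five per group, were dosed orally at 50 mg/kg. After 30 min, 0.20 mL of freshly prepared 1% carrageenan in 0.9% NaCl was injected into the plantar aponeurosis of the hind paw. Paw volume was read by water plethysmometer before and 1–3 h later. Percent inhibition was taken against a carrageenan-only control group of five rats.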

HCT-15 [5] = assay: Cytotoxicity against human HCT15 cells assessed as growth inhibition at 1 x 10 '-5 M after 24 hrs by MTT assay; type: functional; details: HCT-15, 24 h, read-out: GI; method in brief: as §1
NCI-H522 [6] = assay: Cytotoxicity against human NCI-H522 cells after 24 hrs by MTT assay; type: functional, cell-based; details: NCI-H522, 24 h
Method in brief: (§2)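 Cell lines came from NCCS Pune and were grown in RPMI-1640 with 2 mM glutamine, pH 7.4. Cells were seeded at 5 × 10³ per well and exposed to serial dilutions in DMSO for 24 h, with 0.1% final DMSO as vehicle control. MTT (5 mg/ml) was added for 4 h at 37 °C. Formazan was dissolved in DMSO plus Sorensen glycine buffer (pH 10.5) and read at 570 nm. IC50 came from % inhibition versus vehicle; triplicate, mean ± SD of three experiments.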

HCT-15 [7] = assay: Cytotoxicity against human HCT15 cells after 24 hrs by MTT assay; type: functional, cell-based; details: HCT-15, 24 h; method in brief: as §2
T47D [8] = assay: Cytotoxicity against human T47D cells after 24 hrs by MTT assay; type: functional, cell-based; method in brief: as §2
COS-1 = assay: Cytotoxicity against african green monkey COS1 cells after 24 hrs by MTT assay; type: cell-based; details: Chlorocebus aethiops, COS-1, 24 h
HepG2 [9] = assay: Cytotoxicity against human HepG2 cells after 24 hrs by MTT assay; type: functional, cell-based; details: HepG2, 24 h; method in brief: as §2
PA-1 [10] = assay: Cytotoxicity against human PA1 cells after 24 hrs by MTT assay; type: functional, cell-based; details: PA-1, 24 h; method in brief: as §2

SMILES	inhibition of growth at 10 µM (NCI-H522 [1]) [%]	inhibition of growth at 10 µM (PA-1 [2]) [%]	inhibition of growth at 10 µM (HepG2 [3]) [%]	inhibition of growth at 10 µM (T47D [4]) [%]	inhibition in vivo at 50 mg/kg (Rattus norvegicus) [%]	inhibition of growth at 10 µM (HCT-15 [5]) [%]	IC50 (NCI-H522 [6]) [µM]	IC50 (HCT-15 [7]) [µM]	IC50 (T47D [8]) [µM]	IC50 (COS-1) [µM]	IC50 (HepG2 [9]) [µM]	IC50 (PA-1 [10]) [µM]
N=C(Nc1ccc(-c2ccc(NC(=N)c3ccccn3)cc2)cc1)c1ccccn1	32	37	23	2	26	16						
N=C(Nc1ccc(-c2ccc(NC(=N)c3ccncc3)cc2)cc1)c1ccncc1	36	7	48	12	15	3	13.4	124	34.1	50	11.9	42.5
N=C(NCCN1CCOCC1)c1cnccn1	35	51	52	13	15	6	18.2	78.3	55.4	173	9.4	13.6
N=C(NCc1cccnc1)c1ccccn1	9	36	42	23	10	23						
N=C(NCc1cccnc1)c1ccncc1	7	21	20	22	0	22						
N=C(NCc1cccnc1)c1cnccn1	11	23	26	23	18	3						
N=C(NCCN1CCNCC1)c1ccccn1	8	40	27	14	11	24						
N=C(NCCN1CCNCC1)c1ccncc1	17	46	10	6	0	13	35.3	35.4	184	147	191	19.3
N=C(NCCN1CCNCC1)c1cnccn1	9	36	23	22	20	28						
N=C(NCCCCNC(=N)c1ccccn1)c1ccccn1	38	27	26	29	14	5						
N=C(NCCCCNC(=N)c1ccncc1)c1ccncc1	20	10	50	27	15	5	36.6	87.8	43	246	11.2	49.2
